Laboratory results: ChEMBL document CHEMBL1147643 (J Med Chem, 2006)
Substitutions are numbered along the chain they refer to. Activity calls are given as the source filed them. The rule behind the calls is not given here.

Tests used:
Adenosine receptor A3 [1] = target: T1, Adenosine receptor A3 (Homo sapiens, UniProt P0DMS8); assay: Displacement of [125I]I-AB-MECA from wild type adenosine A3 receptor expressed in COS7 cells; assay type: cell-based, COS-7
T1 sequence (P0DMS8 whole entry): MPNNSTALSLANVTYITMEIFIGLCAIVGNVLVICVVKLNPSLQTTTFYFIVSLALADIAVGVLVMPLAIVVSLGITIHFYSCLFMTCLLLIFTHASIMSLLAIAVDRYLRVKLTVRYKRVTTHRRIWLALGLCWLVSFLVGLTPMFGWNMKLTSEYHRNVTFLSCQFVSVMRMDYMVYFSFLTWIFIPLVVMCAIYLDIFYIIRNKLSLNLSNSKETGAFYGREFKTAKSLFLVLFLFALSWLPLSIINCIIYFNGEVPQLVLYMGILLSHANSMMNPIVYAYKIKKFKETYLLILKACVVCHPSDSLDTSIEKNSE

Adenosine receptor A3 [2] = target: T2, Adenosine receptor A3 (Homo sapiens, UniProt P0DMS8, H272E); assay: Displacement of [125I]I-AB-MECA from human adenosine A3 receptor H272E mutant expressed in COS7 cells; assay type: cell-based, COS-7
Adenosine receptor A3 [3] = target: Adenosine receptor A3 (Homo sapiens, UniProt P0DMS8, H272D); assay: Displacement of [125I]I-AB-MECA from human adenosine A3 receptor H272D mutant expressed in COS7 cells; assay type: cell-based, COS-7
Procedure, shortened: (§1)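 Receptor cDNA, wild-type or mutant with mutations confirmed by sequencing, transiently transfected into COS-7 cells with Lipofectamine 2000. […] Displacement of agonist radioligand [125I]I-AB-MECA measured; Ki values derived.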

Adenosine receptor A3 [4] = target: Adenosine receptor A3 (Homo sapiens, UniProt P0DMS8, T94E); assay: Displacement of [125I]I-AB-MECA from human adenosine A3 receptor T94E mutant expressed in COS7 cells; assay type: cell-based, COS-7; procedure, shortened: as §1
Adenosine receptor A3 [5] = target: Adenosine receptor A3 (Homo sapiens, UniProt P0DMS8, Q167E); assay: Displacement of [125I]I-AB-MECA from human adenosine A3 receptor Q167E mutant expressed in COS7 cells; assay type: cell-based, COS-7; procedure, shortened: as §1
[6] = target: T3, Adenosine receptor A3 (Homo sapiens) (UniProt P0DMS8); assay: Activity against human wild type adenosine A3 receptor expressed in COS7 cells as measured by accumulation of inositol phosphate by PLC assay; assay type: functional, cell-based; settings: COS-7
T3 sequence (whole entry): T1 sequence (P0DMS8 whole entry)

[7] = test system: T4, Adenosine receptor A3 (Homo sapiens), P0DMS8 [H272E]; assay: (§2) Activity against human adenosine A3 receptor H272E mutant expressed in COS7 cells as measured by accumulation of inositol phosphate by PLC assay; assay type: functional, cell-based; settings: COS-7
T4 sequence (whole entry): T1 sequence (P0DMS8 whole entry) with H272E

Adenosine receptor A3 [8] = target: Adenosine receptor A3 (Homo sapiens, UniProt P0DMS8, T94A); assay: Displacement of [125I]I-AB-MECA from human adenosine A3 receptor T94A mutant expressed in COS7 cells; assay type: cell-based, COS-7; procedure, shortened: as §1
[9] = test system: T4, Adenosine receptor A3 (Homo sapiens), P0DMS8 [H272E]; assay: Inhibition of [125I]I-AB-MECA binding to human adenosine A3 receptor H272E mutant expressed in COS7 cells at 10 uM; assay type: cell-based; settings: COS-7
[10] = target: T3, Adenosine receptor A3 (Homo sapiens); assay: Inhibition of [125I]I-AB-MECA binding to wild type adenosine A3 receptor expressed in COS7 cells at 10 uM; assay type: cell-based; settings: COS-7
[11] = target: Adenosine receptor A2a (Homo sapiens) (UniProt P29274); assay: Inhibition of human adenosine A2A receptor expressed in CHO cells at 10 uM; assay type: cell-based
[12] = target: T5, Adenosine receptor A1 (Homo sapiens) (UniProt P30542); assay: Inhibition of human adenosine A1 receptor expressed in CHO cells at 10 uM; assay type: cell-based
T5 sequence (whole entry): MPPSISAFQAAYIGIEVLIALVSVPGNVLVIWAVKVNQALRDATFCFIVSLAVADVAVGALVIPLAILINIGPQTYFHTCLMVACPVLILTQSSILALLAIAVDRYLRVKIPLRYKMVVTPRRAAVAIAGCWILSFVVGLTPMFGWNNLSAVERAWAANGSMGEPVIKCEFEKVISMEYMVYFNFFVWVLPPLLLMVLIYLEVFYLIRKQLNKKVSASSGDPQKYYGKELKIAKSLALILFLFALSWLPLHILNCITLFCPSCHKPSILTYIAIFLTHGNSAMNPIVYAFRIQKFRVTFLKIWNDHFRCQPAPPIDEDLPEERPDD

Adenosine receptor A3 [13] = target: T2, Adenosine receptor A3; assay: as §2; assay type: functional, cell-based, COS-7
[14] = target: T6, Adenosine receptor A2b (Homo sapiens) (UniProt P29275); assay: Activity against adenosine A2B receptor expressed in CHO cells by stimulation of cAMP production at 10 uM; assay type: functional, cell-based
T6 sequence (whole entry): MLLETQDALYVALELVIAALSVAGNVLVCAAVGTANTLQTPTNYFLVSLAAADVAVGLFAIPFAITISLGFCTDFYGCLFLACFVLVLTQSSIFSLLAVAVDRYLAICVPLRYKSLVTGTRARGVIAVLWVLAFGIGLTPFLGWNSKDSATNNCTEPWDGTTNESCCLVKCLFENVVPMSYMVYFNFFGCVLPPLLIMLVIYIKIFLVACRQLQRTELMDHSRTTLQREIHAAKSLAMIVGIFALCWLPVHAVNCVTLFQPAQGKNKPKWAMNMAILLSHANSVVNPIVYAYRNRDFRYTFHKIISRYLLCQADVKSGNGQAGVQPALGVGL

Adenosine receptor A2a (Homo sapiens), sequence (P29274 whole entry): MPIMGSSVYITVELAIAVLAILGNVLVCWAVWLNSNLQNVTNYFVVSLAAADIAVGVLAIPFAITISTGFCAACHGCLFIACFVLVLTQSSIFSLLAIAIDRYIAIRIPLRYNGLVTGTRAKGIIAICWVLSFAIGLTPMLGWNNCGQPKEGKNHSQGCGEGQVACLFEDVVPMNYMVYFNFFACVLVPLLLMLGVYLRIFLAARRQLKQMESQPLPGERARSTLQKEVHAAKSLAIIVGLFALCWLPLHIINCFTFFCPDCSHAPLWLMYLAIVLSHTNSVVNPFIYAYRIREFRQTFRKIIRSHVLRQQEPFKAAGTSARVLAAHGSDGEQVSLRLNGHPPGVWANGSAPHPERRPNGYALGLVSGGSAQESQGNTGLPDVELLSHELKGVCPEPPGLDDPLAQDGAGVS
Adenosine receptor A3 (Homo sapiens, UniProt P0DMS8, H272D), sequence (P0DMS8 whole entry H272D): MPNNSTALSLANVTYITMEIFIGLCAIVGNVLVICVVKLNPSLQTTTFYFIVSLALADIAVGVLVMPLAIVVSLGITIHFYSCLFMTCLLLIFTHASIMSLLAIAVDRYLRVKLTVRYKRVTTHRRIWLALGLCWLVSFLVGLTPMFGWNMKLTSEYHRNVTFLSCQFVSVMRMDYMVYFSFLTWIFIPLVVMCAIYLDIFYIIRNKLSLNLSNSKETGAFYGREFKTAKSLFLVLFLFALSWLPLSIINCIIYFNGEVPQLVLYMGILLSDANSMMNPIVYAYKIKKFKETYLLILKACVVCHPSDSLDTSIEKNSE
Adenosine receptor A3 (Homo sapiens, UniProt P0DMS8, T94E), sequence (P0DMS8 whole entry T94E): as the sequence (P0DMS8 whole entry H272D) above, with T94E, D272H counted along it
T2 sequence (P0DMS8 whole entry H272E): as the sequence (P0DMS8 whole entry H272D) above, with D272E counted along it
Adenosine receptor A3 (Homo sapiens, UniProt P0DMS8, Q167E), sequence (P0DMS8 whole entry Q167E): as the sequence (P0DMS8 whole entry H272D) above, with Q167E, D272H counted along it
Adenosine receptor A3 (Homo sapiens, UniProt P0DMS8, T94A), sequence (P0DMS8 whole entry T94A): as the sequence (P0DMS8 whole entry H272D) above, with T94A, D272H counted along it

SMILES	Ki (Adenosine receptor A3 [1]) [nM]	Ki (Adenosine receptor A3 [2]) [nM]	Ki (Adenosine receptor A3 [3]) [nM]	Ki (Adenosine receptor A3 [4]) [nM]	Ki (Adenosine receptor A3 [5]) [nM]	Activity [6]	Activity [7]	Ki (Adenosine receptor A3 [8]) [nM]	inhibition [9] [%]	inhibition [10] [%]	inhibition [11] [%]	inhibition [12] [%]	EC50 (Adenosine receptor A3 [13]) [nM]	Activity [14]
CNC(=O)[C@H]1O[C@@H](n2cnc3c(NCc4cc(Cl)ccc4OC)ncnc32)[C@H](O)[C@@H]1CN	557	592	390	850	7200	–	–	–	–	–	–	–	–	–
NNC(=O)[C@H]1O[C@@H](n2cnc3c(N)ncnc32)[C@H](O)[C@@H]1O	1500	> 10000	–	–	–	–	–	–	–	–	–	–	–	–
CNC(=O)[C@H]1O[C@@H](n2cnc3c(NCc4cccc(I)c4)ncnc32)[C@H](O)[C@@H]1N=[N+]=[N-]	2260	186	140	2000	–	inactive	inactive	1370	–	–	–	–	–	–
COc1ccc(Cl)cc1CNc1ncnc2c1ncn2[C@@H]1O[C@H](CO)[C@@H](CN)[C@H]1O	13800	709	2000	> 10000	> 10000	–	–	9800	–	–	–	–	–	–
NC[C@H]1[C@@H](O)[C@H](n2cnc3c(N)ncnc32)O[C@@H]1CO	–	–	–	–	–	–	–	–	2	3	–	–	–	–
CNC(=O)[C@H]1O[C@@H](n2cnc3c(NC)ncnc32)[C@H](O)[C@@H]1NC(N)=O	–	–	–	–	–	–	–	–	7	7	< 10	< 10	–	–
CC(=O)NC[C@H]1[C@@H](O)[C@H](n2cnc3c(NCc4cccc(I)c4)ncnc32)O[C@@H]1CO	> 10000	700	1000	> 10000	> 10000	–	–	> 10000	–	15	–	–	–	–
CNC(=O)[C@H]1O[C@@H](n2cnc3c(NCc4cccc(I)c4)ncnc32)[C@H](O)[C@@H]1CN	137	185	120	110	570	–	–	120	–	–	–	–	–	–
CNc1ncnc2c1ncn2[C@@H]1O[C@H](CO)[C@@H](NC(N)=O)[C@H]1O	–	–	–	–	–	–	–	–	30	3	< 10	< 10	–	–
CNC(=O)[C@H]1O[C@@H](n2cnc3c(NCc4cccc(I)c4)ncnc32)[C@H](O)[C@@H]1NC(N)=O	–	2700	–	–	–	–	–	–	–	5	< 10	< 10	–	–
[N-]=[N+]=NC[C@H]1S[C@@H](n2cnc3c(NCc4cccc(I)c4)ncnc32)[C@H](O)[C@@H]1O	22	230	–	–	–	inactive	inactive	–	–	–	–	–	–	–
NC(=O)N[C@H]1[C@@H](O)[C@H](n2cnc3c(NCc4cccc(I)c4)ncnc32)O[C@@H]1CO	> 10000	220	470	> 10000	> 100000	–	–	> 10000	–	9	< 10	< 10	180	inactive
NC(=O)N[C@H]1[C@@H](O)[C@H](n2cnc3c(NCc4cccc(I)c4)nc(Cl)nc32)O[C@@H]1CO	–	200	–	–	–	–	–	–	–	47	< 10	34	–	–
NC[C@H]1[C@@H](O)[C@H](n2cnc3c(NCc4cccc(I)c4)ncnc32)O[C@@H]1CO	9500	610	850	10000	> 10000	–	–	10700	–	–	–	–	–	–
